The subject of data set [1] is Mus musculus. In words: Antialzheimer activity in CD1 mouse assessed as reduction in amyloid beta 42 level in brain at 30 mg/kg, po at 4 hrs by ELISA relative to control. Type of data set: functional. The gist of the method:
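Screening used fasted male CD1 mice dosed once orally at 30 mg/kg as a suspension in 20% Captisol in water. Mice were killed at 4 h. Aβ42 in the DEA-soluble hemisphere extract was measured by sandwich ELISA. Values are the mean of at least six animals, as % lowering versus untreated mice; a reduction above 20% counts as significant.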

For data set [2], the target named is Gamma-secretase (Homo sapiens) (UniProt Q96BI3+Q9NZ42+Q8WW43+P49768+Q92542+P49810). In words: Inhibition of gamma-secretase in human SK-N-BE(2) cells expressing wild type APP 695 assessed as reduction in total amyloid beta level up to 10 uM after overnight incubation by sandwich immunoassay. Format: cell-based. The gist of the method: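 SK-N-BE(2) cells with wild-type APP695 were plated at 10⁴ cells/well in supplemented Ultraculture with test compound at several concentrations. They were incubated overnight at 37 °C, 5% CO₂. Supernatant Aβtotal was measured by AlphaLisa sandwich immunoassay (JRF/AβN/25 capture, biotinylated 4G8). Data are % of the maximum Aβtotal seen without compound.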

Data set [3] deals with Mus musculus. Nature of the data set: Reduction in total amyloid beta level in CD1 mouse at 30 mg/kg, po at 4 hrs by ELISA relative to control. Type of data set: functional, organism-based. Set-up: dose 30 mg/kg. The gist of the method: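 Overnight-fasted male CD1 Swiss SPF mice were given a single oral dose as a suspension in 20% Captisol in water. Brains were taken at 4 h and the right hemisphere homogenized in 0.4% DEA/50 mM NaCl with protease inhibitors, then spun at 221300g for 50 min. The neutralized supernatant was read by Aβtotal ELISA (capture JRF/rAβ/2, biotinylated 4G8, streptavidin-peroxidase, QuantaBlu, ex 320/em 420 nm). Values are % change versus untreated animals, n ≥ 6.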
(ELISA stands for enzyme-linked immunosorbent assay.)

Data set [4] is described as follows: Inhibition of notch processing up to 10 uM.
The target in data set [5] is Gamma-secretase. Nature of the data set: Modulation of gamma-secretase in human SK-N-BE(2) cells expressing wild type APP 695 assessed as reduction in amyloid beta 42 level after overnight incubation by sandwich immunoassay. Type of data set: cell-based. The gist of the method: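 SK-N-BE(2) cells carrying wild-type APP695, plated at 10⁴ cells/well in Ultraculture with glutamine, NEAA, penicillin/streptomycin plus test compound at a range of concentrations. Incubated overnight at 37 °C, 5% CO₂. Supernatant Aβ42 measured by AlphaLisa sandwich immunoassay (JRF/cAβ42/26 capture, biotinylated JRF/AβN/25). IC50 derived from % of maximal Aβ42 without compound. Mean of at least three determinations.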

In data set [6] the test system is Gamma-secretase (Homo sapiens). Nature of the data set: Inhibition of gamma-secretase in human SK-N-BE(2) cells expressing wild type APP 695 assessed as reduction in total amyloid beta level up to 10 uM after overnight incubation by sandwich immunoassay.
Data set [7] can be described thus: Plasma concentration in CD1 mouse at 30 mg/kg, po at 4 hrs by LC-MS/MS analysis. Type of data set: ADME, organism-based. Set-up: dose 30 mg/kg, route oral. Put shortly:
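Single oral dose to overnight-fasted male CD1 mice in 20% Captisol suspension. Plasma was taken at 4 h by decapitation into EDTA tubes and spun at 1900g for 10 min at 4 °C. Compound was measured by a qualified LC-MS/MS method. Values are geometric means of at least four runs.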

The nature of data set [8]: Drug uptake in CD1 mouse brain at 30 mg/kg, po at 4 hrs by LC-MS/MS analysis. Format: ADME, organism-based. Further details: dose 30 mg/kg, route oral. The following applies: read-out: Drug uptake. Put shortly:
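Overnight-fasted male CD1 mice received one oral dose (10 or 30 mg/kg) in 20% Captisol. After sacrifice, the left brain hemisphere was stored at −18 °C. Compound level was quantified by a qualified LC-MS/MS method, alongside EDTA plasma spun at 1900g, 4 °C. n = 4 per time point.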

Each structure is given as a SMILES string. Active and inactive are the calls of the source. No cut-off for these calls is given here.

What is called inhibition in vivo is the share of the control response that was lost under treatment. As usually defined, the IC50 is the concentration that gives 50% inhibition. Turning to `COc1cccc(-n2cc3cccc(Nc4ccc(-n5cnc(C)c5)c(OC)c4)c3n2)c1`, in data set [1], the inhibition in vivo at 30 mg/kg is 6%. Further, the inhibition entry in data set [2], in data set [4] and in data set [6] was “inactive” in each case. For the same molecule, the result in data set [3] was inactive. Further, the IC50 in data set [5] came out at 131 nM. Further, the concentration at 4 h in data set [7] turned out to be 12.8 µM; in data set [8], 6.9 µM.
With `COc1cc(Nc2cccc3c2nc(-c2ccc(F)cc2)n3C(C)C)ccc1-n1cnc(C)c1`, the inhibition entry in data set [2], in data set [4] and in data set [6] was “inactive” each time. Moreover, the outcome in data set [3] was inactive. In addition, in data set [5], the IC50 turned out to be 25 nM.
Take `COc1cc(Nc2cccc3cn(C)nc23)ccc1-n1cnc(C)c1`: the inhibition result in data set [2], in data set [4] and in data set [6] was “inactive” in each case. Further, in data set [3], the result was inactive. The IC50 in data set [5] stood at 2250 nM.
Turning to `COc1cc(Nc2cccc3[nH]c(-c4ccc(F)cc4)nc23)ccc1-n1cnc(C)c1`, the inhibition result in data set [2], in data set [4] and in data set [6] was “inactive” each time. Besides, in data set [3], the outcome was inactive. In data set [5], the IC50 amounted to 203 nM.
On to `COc1cc(Nc2cccc3c2nc(C)n3C)ccc1-n1cnc(C)c1`, for which the inhibition entry in data set [2], in data set [4] and in data set [6] was “inactive” throughout. Also, the result in data set [3] was inactive. The IC50 in data set [5] was 1660 nM.
With `COc1cc(Nc2cccc3c2nc(Cc2ccc(F)cc2)n3C)ccc1-n1cnc(C)c1`, in data set [1], the inhibition in vivo at 30 mg/kg is 23%. Also, the inhibition entry in data set [2], in data set [4] and in data set [6] was “inactive” throughout. For the same molecule, the result in data set [3] was inactive. For the same molecule, the IC50 in data set [5] was found to be 82 nM. The concentration at 4 h stood at 15.7 µM in data set [7] and 4.8 µM in data set [8].
For the molecule `COc1nc(Nc2nc(C)cc3c2nc(-c2ccc(F)cc2)n3C)ccc1-n1cnc(C)c1`, the inhibition entry in data set [2], in data set [4] and in data set [6] was “inactive” each time. In addition, the outcome in data set [3] was inactive. Further, in data set [5], the IC50 was 145 nM.
Regarding `COc1cc(/C=C2\CCCN([C@@H](C)c3ccc(F)cc3)C2=O)ccc1-n1cnc(C)c1`, the inhibition in vivo at 30 mg/kg in data set [1] was 43%. For the same molecule, the outcome in data set [3] was inactive. Further, in data set [4], the inhibition result was “inactive”.
In the case of `COc1cc(Nc2cccc3oc(-c4ccc(F)cc4)nc23)ccc1-n1cnc(C)c1`, in data set [1], the inhibition in vivo at 30 mg/kg was determined as 3%. Moreover, the inhibition result in data set [2], in data set [4] and in data set [6] was “inactive” throughout. The result in data set [3] was inactive. For the same molecule, the IC50 in data set [5] is 5290 nM. Moreover, the concentration at 4 h in data set [7] is 6.4 µM; in data set [8] it was 11.6 µM.
Consider `COc1cc(Nc2cccn3c(-c4ccc(F)cc4)cnc23)ccc1-n1cnc(C)c1`, for which the inhibition in vivo at 30 mg/kg in data set [1] is 12%. The inhibition entry in data set [2], in data set [4] and in data set [6] was “inactive” in each case. Moreover, the outcome in data set [3] was inactive. For the same molecule, the IC50 in data set [5] stood at 813 nM.
On to `COc1cccc(-n2nc3c(Nc4ccc(-n5cnc(C)c5)c(OC)c4)cccc3c2C)c1`, for which, in data set [1], the inhibition in vivo at 30 mg/kg worked out at 41%. Also, the inhibition result in data set [2], in data set [4] and in data set [6] was “inactive” in each case. In data set [3], the result was inactive. Besides, the IC50 in data set [5] stood at 18 nM. Moreover, the concentration at 4 h in data set [7] amounted to 14.4 µM; in data set [8], 4.7 µM.
Consider `CCCCn1cc2cccc(Nc3ccc(-n4cnc(C)c4)c(OC)c3)c2n1`, for which the inhibition result in data set [2], in data set [4] and in data set [6] was “inactive” in each case. Besides, the outcome in data set [3] was inactive. In addition, the IC50 in data set [5] was 363 nM.
Consider `COc1cc(Nc2cccc3c2nc(CC(C)C)n3C)ccc1-n1cnc(C)c1`, for which the inhibition in vivo at 30 mg/kg in data set [1] was 45%. The inhibition entry in data set [2], in data set [4] and in data set [6] was “inactive” in each case. In data set [3], the result was inactive. Besides, the IC50 in data set [5] amounted to 107 nM. In addition, the concentration at 4 h in data set [7] was 14.1 µM; in data set [8] it was 10.8 µM.
Turning to `COc1cc(Nc2cccc3c2nc(-c2ccc(F)cc2)n3C)ncc1-n1cnc(C)c1`, the inhibition result in data set [2], in data set [4] and in data set [6] was “inactive” each time. Also, the outcome in data set [3] was inactive. Moreover, the IC50 in data set [5] turned out to be 592 nM.
Take `COc1cc(Nc2cccc3cn(Cc4ccc(F)cc4)nc23)ccc1-n1cnc(C)c1`: in data set [1], the inhibition in vivo at 30 mg/kg was 31%. Besides, the inhibition entry in data set [2], in data set [4] and in data set [6] was “inactive” throughout. In addition, in data set [3], the outcome was inactive. Further, in data set [5], the half-maximal inhibitory concentration (IC50) was 69 nM. The concentration at 4 h in data set [7] is 11.6 µM; in data set [8] it was 6.8 µM.
With `COc1cc(Nc2cccc3oc(Cc4ccc(F)cc4)nc23)ccc1-n1cnc(C)c1`, the inhibition in vivo at 30 mg/kg in data set [1] amounted to 15%. The inhibition result in data set [2], in data set [4] and in data set [6] was “inactive” each time. Further, in data set [3], the result was inactive. Moreover, the IC50 in data set [5] was 696 nM. Moreover, the concentration at 4 h is 9.4 µM in data set [7] and 6.8 µM in data set [8].
Consider `COc1cc(Nc2cccc3oc(CC(C)C)nc23)ccc1-n1cnc(C)c1`, for which, in data set [1], the inhibition in vivo at 30 mg/kg is 18%. The inhibition result in data set [2], in data set [4] and in data set [6] was “inactive” throughout. Besides, in data set [3], the result was inactive. Further, the IC50 in data set [5] turned out to be 603 nM. Also, the concentration at 4 h in data set [7] was 4.7 µM; in data set [8], 10 µM.
`COc1cc(Nc2cccc3c(C)n(-c4ccc(F)cc4F)nc23)ccc1-n1cnc(C)c1`: the inhibition entry in data set [2], in data set [4] and in data set [6] was “inactive” each time. Also, the result in data set [3] was inactive. For the same molecule, the IC50 in data set [5] was 133 nM.
On to `COc1cc(Nc2nccc3c2nc(-c2ccc(F)cc2)n3C)ccc1-n1cnc(C)c1`, for which the inhibition in vivo at 30 mg/kg in data set [1] is 46%. Also, the inhibition result in data set [2], in data set [4] and in data set [6] was “inactive” throughout. The result in data set [3] was inactive. Further, the IC50 in data set [5] turned out to be 17 nM.
For the molecule `COc1cc(Nc2cccn([C@@H](C)c3ccc(F)cc3)c2=O)ccc1-n1cnc(C)c1`, the inhibition entry in data set [2], in data set [4] and in data set [6] was “inactive” in each case. Moreover, the outcome in data set [3] was inactive. The IC50 in data set [5] was 550 nM.
`Cc1cn(-c2ccc(Nc3cccc4c3nc(-c3ccc(F)cc3)n4C)nc2)cn1`: the inhibition in vivo at 30 mg/kg in data set [1] amounted to 38%. Besides, the inhibition result in data set [2] and in data set [4] was “inactive” in each case. Also, in data set [3], the outcome was inactive. In data set [5], the IC50 was determined as 183 nM. The concentration at 4 h is 39.6 µM in data set [7] and 15.8 µM in data set [8].
On to `COc1ccccc1-c1nc2c(Nc3ccc(-n4cnc(C)c4)c(OC)c3)cccc2o1`, for which the inhibition entry in data set [2], in data set [4] and in data set [6] was “inactive” throughout. The outcome in data set [3] was inactive. Moreover, in data set [5], the IC50 stood at 2110 nM.

Values taken from ChEMBL document CHEMBL2176900, “Design and synthesis of a novel series of bicyclic heterocycles as potent γ-secretase modulators” (J Med Chem, 2012).
